ChEMBL document CHEMBL4428089 (Bioorg Med Chem, 2016)
Active and inactive are the calls of the source. The calls are words filed in the database; no cut-off is given here.

Key:
[1] = molecular target: Alpha-synuclein (Homo sapiens) (UniProt P37840); experiment: Induction of recombinant alphaSN (unknown origin) fibrillation at 120 uM after 6 days by ThT fluorescence assay
Summary of the method: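 Cell-free alpha-synuclein aggregation: SN shaken alone or co-incubated with each drug for 6 days. Fibrillization read by thioflavin T fluorescence and normalized to SN shaken alone for six days. Drugs were also run without SN to check for ThT interference. Means ± SEM of three independent experiments; one-way ANOVA with Tukey's post hoc test.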

Rattus norvegicus [2] = organism: Rattus norvegicus; experiment: Selectivity ratio of Ki for rat D2L dopamine receptor expressed in HEK293 cells to Ki for rat D3 dopamine receptor expressed in HEK293 cells; assay type: cell-based
D(3) dopamine receptor [3] = molecular target: D(3) dopamine receptor (Rattus norvegicus, UniProt P19020); experiment: Displacement of [3H]spiperone from rat D3 dopamine receptor expressed in HEK293 cell membranes after 1 hr
D(2) dopamine receptor [4] = molecular target: D(2) dopamine receptor (Rattus norvegicus, UniProt P61169); experiment: Displacement of [3H]spiperone from rat D2L dopamine receptor expressed in HEK293 cell membranes after 1 hr
D(2) dopamine receptor [5] = molecular target: T1, D(2) dopamine receptor (Homo sapiens, UniProt P14416); experiment: Agonist activity at human D2 dopamine receptor expressed in CHO cells by [35S]GTPgammaS binding assay; assay type: functional, cell-based
Summary of the method: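 [35S]GTPγS binding stimulated in CHO cells expressing human D2 or D3 receptors. The D2/D3 ratio is the ratio of the EC50 values. Values are means ± SEM of three to five experiments, each run in triplicate.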

D(2) dopamine receptor [6] = molecular target: T1, D(2) dopamine receptor; experiment: Agonist activity at human D2 dopamine receptor expressed in CHO cells by [35S]GTPgammaS binding assay relative to dopamine; assay type: functional, cell-based
Summary of the method: (§1)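 [35S]GTPγS binding stimulated in CHO cells expressing human D2 or D3 receptors. […] The D2/D3 ratio is the ratio of the EC50 values. Values are means ± SEM of three to five experiments, each run in triplicate.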

D(3) dopamine receptor [7] = molecular target: T2, D(3) dopamine receptor (Homo sapiens, UniProt P35462); experiment: Agonist activity at human D3 dopamine receptor expressed in CHO cells by [35S]GTPgammaS binding assay; assay type: functional, cell-based
D(3) dopamine receptor [8] = molecular target: T2, D(3) dopamine receptor; experiment: Agonist activity at human D3 dopamine receptor expressed in CHO cells by [35S]GTPgammaS binding assay relative to dopamine; assay type: functional, cell-based; summary of the method: as §1
PC-12 [9] = experiment: Neuroprotective activity against 6-OHDA induce toxicity in rat PC12 cells assessed as cell viability preincubated for 24 hrs followed by 6-OHDA addition for 24 hrs by MTT assay; assay type: functional, cell-based
Summary of the method: (§2)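 PC12 cells were pretreated for 24 h across a concentration range (0.1-30 µM or 1-50 µM, depending on compound). A single dose of 75 µM 6-OHDA was then added for a further 24 h. Cell viability was measured by MTT assay.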

PC-12 [10] = experiment: Neuroprotective activity against 6-OHDA induce toxicity in rat PC12 cells assessed as cell viability at 30 uM preincubated for 24 hrs followed by 6-OHDA addition for 24 hrs by MTT assay; assay type: functional; details: read-out: Activity; summary of the method: as §2
[11] = molecular target: Alpha-synuclein (Homo sapiens) (UniProt P37840); experiment: Inhibition of recombinant alphaSN (unknown origin) fibrillation at 120 uM after 6 days by ThT fluorescence assay
Summary of the method: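 α-Synuclein was shaken for 6 days with or without the drug. Fibrillization was read by ThT fluorescence, normalized to α-synuclein shaken alone at day 6. Drugs were also tested alone in the ThT read-out. Values are means ± SEM of three independent experiments, compared by one-way ANOVA with Tukey post hoc test.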

Homo sapiens = organism: Homo sapiens; experiment: Selectivity ratio of EC50 for human D2 dopamine receptor expressed in CHO cells to EC50 for human D3 dopamine receptor expressed in CHO cells; assay type: cell-based; summary of the method: as §1
Rattus norvegicus [12] = experiment: Reversal of reserpine-induced hypolocomotion in Sprague-Dawley rat assessed as locomotor stimulation at 10 umol/kg, ip administered 18 hrs post reserpine challenge measured over 6 hrs; assay type: functional, organism-based
Summary of the method: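 Rats received reserpine 5 mg/kg s.c. The drug was given at 10 µmol/kg i.p. 18 h after reserpine. Horizontal activity (beam interruptions) was recorded in 30-min intervals and compared with reserpine-only controls. n=3 rats per value, mean ± SEM, one-way ANOVA.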

T1 sequence (P14416 whole entry): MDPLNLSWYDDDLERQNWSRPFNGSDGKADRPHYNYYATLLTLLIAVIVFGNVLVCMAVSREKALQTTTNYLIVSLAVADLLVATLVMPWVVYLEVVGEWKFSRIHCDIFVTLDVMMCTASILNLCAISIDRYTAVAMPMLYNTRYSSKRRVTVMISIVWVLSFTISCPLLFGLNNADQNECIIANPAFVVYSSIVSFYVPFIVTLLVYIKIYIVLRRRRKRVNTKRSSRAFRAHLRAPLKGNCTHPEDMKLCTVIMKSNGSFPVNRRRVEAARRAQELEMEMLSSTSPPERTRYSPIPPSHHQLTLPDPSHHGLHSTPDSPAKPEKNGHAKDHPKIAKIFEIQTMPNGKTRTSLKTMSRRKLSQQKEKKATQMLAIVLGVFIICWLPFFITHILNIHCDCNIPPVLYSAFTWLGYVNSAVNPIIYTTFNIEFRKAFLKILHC
T2 sequence (P35462 whole entry): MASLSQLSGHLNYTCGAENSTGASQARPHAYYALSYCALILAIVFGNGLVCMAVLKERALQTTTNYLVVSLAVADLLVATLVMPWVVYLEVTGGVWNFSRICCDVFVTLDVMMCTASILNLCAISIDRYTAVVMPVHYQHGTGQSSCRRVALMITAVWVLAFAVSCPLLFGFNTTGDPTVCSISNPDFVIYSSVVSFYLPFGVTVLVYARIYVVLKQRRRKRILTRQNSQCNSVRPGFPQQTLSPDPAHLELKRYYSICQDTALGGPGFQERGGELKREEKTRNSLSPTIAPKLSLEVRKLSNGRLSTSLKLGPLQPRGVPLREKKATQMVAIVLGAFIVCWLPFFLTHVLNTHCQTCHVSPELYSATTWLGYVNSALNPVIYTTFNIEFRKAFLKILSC
Chain of D(3) dopamine receptor (Rattus norvegicus, UniProt P19020) (P19020 whole entry): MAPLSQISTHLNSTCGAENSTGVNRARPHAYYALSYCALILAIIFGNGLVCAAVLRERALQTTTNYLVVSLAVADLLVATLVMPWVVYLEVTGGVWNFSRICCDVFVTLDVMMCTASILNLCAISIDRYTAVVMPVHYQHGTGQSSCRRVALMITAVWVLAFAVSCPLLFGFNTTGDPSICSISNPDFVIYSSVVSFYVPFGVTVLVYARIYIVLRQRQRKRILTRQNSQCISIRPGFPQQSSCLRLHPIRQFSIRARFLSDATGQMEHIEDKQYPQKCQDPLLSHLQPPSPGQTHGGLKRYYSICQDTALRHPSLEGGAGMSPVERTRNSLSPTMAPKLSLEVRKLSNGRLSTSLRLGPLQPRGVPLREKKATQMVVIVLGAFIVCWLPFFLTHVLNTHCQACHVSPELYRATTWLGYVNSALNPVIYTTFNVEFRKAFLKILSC
Chain of D(2) dopamine receptor (Rattus norvegicus, UniProt P61169) (P61169 whole entry): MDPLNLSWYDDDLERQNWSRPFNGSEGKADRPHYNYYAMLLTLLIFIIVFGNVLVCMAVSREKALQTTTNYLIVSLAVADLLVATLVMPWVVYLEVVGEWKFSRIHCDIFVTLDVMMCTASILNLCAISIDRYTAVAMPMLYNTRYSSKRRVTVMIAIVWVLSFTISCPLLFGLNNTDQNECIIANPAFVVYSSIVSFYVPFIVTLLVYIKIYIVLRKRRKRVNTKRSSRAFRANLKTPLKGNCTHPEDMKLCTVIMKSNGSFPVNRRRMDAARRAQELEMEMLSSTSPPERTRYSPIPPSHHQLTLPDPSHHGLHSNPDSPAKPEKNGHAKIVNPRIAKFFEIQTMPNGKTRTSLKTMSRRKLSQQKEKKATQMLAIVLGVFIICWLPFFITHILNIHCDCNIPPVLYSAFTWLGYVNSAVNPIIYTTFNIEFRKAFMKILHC

SMILES | Ratio Ki (Rattus norvegicus [2]) | Ki (D(3) dopamine receptor [3]) | EC50 (D(2) dopamine receptor [5]) | Emax (D(2) dopamine receptor [6]) | EC50 (D(3) dopamine receptor [7]) | Emax (D(3) dopamine receptor [8]) | further results
CCCN[C@H]1CCc2nc(N)sc2C1 |  |  |  |  |  |  | Activity [1]: Active
CCCN(C/C=C/c1ccc(O)c(OC)c1)C1CCc2nc(N)sc2C1 (configuration not stated) | 119 |  |  |  |  |  | 
CCCN(CCCCCc1ccc(O)c(OC)c1)C1CCc2nc(N)sc2C1 (racemic) | 48 | 3.62 nM |  |  |  |  | 
CCCN(CCCCCc1ccc(O)c(O)c1)[C@H]1CCc2c(O)cccc2C1 | 9 | 0.493 nM | 0.27 nM | 88.8% | 0.33 nM | 90.9% | Ki (D(2) dopamine receptor [4]): 4.67 nM; Activity (PC-12 [9]): Dose-dependent effect; viability at 30 µM (PC-12 [10]): 18 to 25%; inhibition [11]: Active; Ratio EC50 (Homo sapiens): 0.82
CCCN(CCC)C1CCc2c(O)cccc2C1 (configuration not stated) |  |  |  |  |  |  | Activity [1]: Active
CCCN(CCC/C=C/c1ccc(O)c(OC)c1)C1CCc2nc(N)sc2C1 (racemic) | 35 | 4.24 nM |  |  |  |  | Ki (D(2) dopamine receptor [4]): 150 nM
CCCN(CCC/C=C\c1ccc(O)c(OC)c1)C1CCc2nc(N)sc2C1 (racemic) | 10 |  |  |  |  |  | 
CCCN(CCCCCc1ccc(O)c(O)c1)[C@H]1CCc2nc(N)sc2C1 | 46 |  | 22.9 nM | 97.4% | 2.62 nM | 83.4% | Activity (Rattus norvegicus [12]): Active; Activity (PC-12 [9]): Dose-dependent effect; viability at 30 µM (PC-12 [10]): 18 to 25%; inhibition [11]: Active; Ratio EC50 (Homo sapiens): 8.74
CCCN(CCC)CCc1cccc2c1CC(=O)N2 |  |  |  |  |  |  | Activity (Rattus norvegicus [12]): Active
CCCN(CCCCCc1ccc(O)c(OC)c1)[C@H]1CCc2nc(N)sc2C1 | 43 |  | 2.09 nM | 96.2% | 0.78 nM | 94.4% | Ratio EC50 (Homo sapiens): 2.68
CCCN(CCCCCc1ccc(O)c(O)c1)C1CCc2nc(N)sc2C1 (racemic) | 45 |  |  |  |  |  | 
CCCN(CCCc1ccc(O)c(OC)c1)C1CCc2nc(N)sc2C1 (racemic) | 153 |  |  |  |  |  | 
CCCN(CCCCCCc1ccc(O)c(OC)c1)C1CCc2nc(N)sc2C1 (racemic) | 87 | 0.675 nM |  |  |  |  | Ki (D(2) dopamine receptor [4]): 58.5 nM
CCCN(CCCCCc1cc(O)ccc1O)[C@H]1CCc2nc(N)sc2C1 |  | 0.78 nM | 9.3 nM | 88% | 1.22 nM | 90.9% | 
CCCN(CCC/C=C/c1ccc(O)c(OC)c1)[C@H]1CCc2nc(N)sc2C1 | 6 | 22.3 nM | 37.7 nM | 84.3% | 20.4 nM | 87.5% | Ki (D(2) dopamine receptor [4]): 123 nM; Activity (PC-12 [9]): Dose-dependent effect; viability at 30 µM (PC-12 [10]): 18 to 25%; Ratio EC50 (Homo sapiens): 1.85
